The text below walks through data of ChEMBL document CHEMBL1152649, “Synthesis, cytotoxicity and human telomerase inhibition activities of a series of 1,2-heteroannelated anthraquinones and anthra[1,2-d]imidazole-6,11-dione homologues” (2009).

Calls of active or inactive are those of the source. The rule behind the calls is not given here.

Assay [1] has as its target Telomerase reverse transcriptase (Homo sapiens) (UniProt O14746). The assay can be described thus: Inhibition of TERT in human H1299 cells assessed as residual transcriptional activity at 1 uM after 24 hrs by SEAP reporter gene assay; values are per cent of control. A general note: A reporter such as luciferase makes a cellular process visible.
Assay [2] has the same target. The assay can be described thus: Inhibition of TERT in human H1299 cells assessed as residual transcriptional activity at 100 uM after 24 hrs by SEAP reporter gene assay; values are per cent of control.
Assay [3] shares this target. The assay can be described thus: Inhibition of TERT in human H1299 cells assessed as residual transcriptional activity at 10 uM after 24 hrs by SEAP reporter gene assay; values are per cent of control.
Assay [4] has the same target. The assay can be described thus: Inhibition of telomerase in human H1299 cells up to 100 uM by TRAP assay. Type of assay: cell-based. The essentials: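 PCR-based telomeric repeat amplification protocol (TRAP). The telomerase source was total lysate of H1299 lung cancer cells, with protein measured against BSA standards. Controls were extract without inhibitor and RNase A-treated extract.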

The nature of assay [5]: Cytotoxicity against human H1299 cells at 1 uM after 48 hrs by MTT assay. The class given is functional. The settings on record: NCI-H1299, 48 h. Summed up: (§1)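 H1299 non-small cell lung cancer cells were grown in RPMI 1640 with 10% FBS, penicillin and streptomycin at 37 °C under 5% CO2. About 2 × 10³ cells per well were seeded and left 24 h. Compounds were dissolved fresh in DMSO, diluted into complete medium and applied for 48 h. MTT was then added for 4 h at 37 °C, followed by lysis buffer (20% SDS, 50% DMF) for 16 h, and absorbance was read at 550 nm.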
In general terms: Tetrazolium assays rely on reduction of a dye to a coloured formazan, in cell work by metabolically active cells.

Assay [6] in a line: Cytotoxicity against human H1299 cells at 100 uM after 48 hrs by MTT assay. Type of assay: functional. The settings on record: NCI-H1299, 48 h. The essentials:
as §1

Assay [7] is described as follows: Cytotoxicity against human H1299 cells at 10 uM after 48 hrs by MTT assay. The class given is functional. Conditions: NCI-H1299, 48 h. Summed up:
as §1

As a reminder, the residual activity is the signal under treatment as a percentage of the control signal. What is called viability is a read-out of living cells in per cent, often relative to untreated cells.

Telomerase reverse transcriptase (Homo sapiens), sequence (O14746 whole entry): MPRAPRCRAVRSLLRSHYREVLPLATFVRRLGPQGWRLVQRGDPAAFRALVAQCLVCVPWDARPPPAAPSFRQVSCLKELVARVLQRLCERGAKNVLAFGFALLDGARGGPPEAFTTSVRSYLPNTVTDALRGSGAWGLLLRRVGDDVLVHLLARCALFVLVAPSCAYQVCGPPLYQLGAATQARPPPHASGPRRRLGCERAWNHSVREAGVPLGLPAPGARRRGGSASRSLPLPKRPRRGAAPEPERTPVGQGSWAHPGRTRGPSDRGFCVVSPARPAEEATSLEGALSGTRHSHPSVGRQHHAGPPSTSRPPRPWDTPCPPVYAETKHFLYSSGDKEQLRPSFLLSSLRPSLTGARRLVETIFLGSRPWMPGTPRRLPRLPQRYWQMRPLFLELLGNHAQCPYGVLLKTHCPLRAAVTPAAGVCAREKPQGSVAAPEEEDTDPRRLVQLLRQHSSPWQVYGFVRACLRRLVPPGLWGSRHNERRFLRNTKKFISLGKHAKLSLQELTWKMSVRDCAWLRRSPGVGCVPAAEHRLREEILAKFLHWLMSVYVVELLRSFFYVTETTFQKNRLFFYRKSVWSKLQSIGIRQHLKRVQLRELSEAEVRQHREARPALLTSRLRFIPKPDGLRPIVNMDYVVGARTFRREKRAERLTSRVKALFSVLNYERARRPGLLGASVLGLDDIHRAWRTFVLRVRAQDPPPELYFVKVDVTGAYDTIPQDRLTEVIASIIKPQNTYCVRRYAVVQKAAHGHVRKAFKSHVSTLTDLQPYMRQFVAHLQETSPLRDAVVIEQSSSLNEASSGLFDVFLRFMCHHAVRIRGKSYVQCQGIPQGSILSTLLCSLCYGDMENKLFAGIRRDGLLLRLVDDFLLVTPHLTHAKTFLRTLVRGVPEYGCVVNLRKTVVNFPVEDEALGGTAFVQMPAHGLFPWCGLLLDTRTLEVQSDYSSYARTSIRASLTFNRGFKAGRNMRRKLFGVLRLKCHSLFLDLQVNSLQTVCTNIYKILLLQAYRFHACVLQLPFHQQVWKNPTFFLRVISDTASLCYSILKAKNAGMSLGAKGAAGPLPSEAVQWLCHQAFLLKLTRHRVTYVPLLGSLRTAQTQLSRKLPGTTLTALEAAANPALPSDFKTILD

Consider `COc1ccc(OC)c(-c2nc3ccc4c(c3[nH]2)C(=O)c2ccccc2C4=O)c1`, for which the figures for the residual activity in assay [1], in assay [2] and in assay [3] were 77%, 41% and 76%, respectively. Further, in assay [4], the inhibition entry is “inactive”. For the same compound, in assay [5], the viability at 1 µM is 91%. Also, in assay [6], the viability at 100 µM turned out to be 13%. Further, in assay [7], the viability at 10 µM amounted to 39%.

For the compound `CC1(c2ccccc2)Nc2ccc3c(c2N1)C(=O)c1ccccc1C3=O` (stereo unspecified), the results for the residual activity in assay [1], in assay [2] and in assay [3] were 99%, 29% and 97%, respectively. In assay [4], the inhibition result is “inactive”. Also, in assay [5], the viability at 1 µM turned out to be 99%. In assay [6], the viability at 100 µM was 29%. For the same compound, the viability at 10 µM in assay [7] worked out at 99%.

Turning to `O=C1c2ccccc2C(=O)c2c1ccc1[nH]c(=S)[nH]c21`, the results for the residual activity in assay [1], in assay [2] and in assay [3] were 97%, 31% and 100%, respectively. The inhibition entry in assay [4] is “inactive”. Moreover, in assay [5], the viability at 1 µM stood at 101%. Further, the viability at 100 µM in assay [6] is 54%. For the same compound, in assay [7], the viability at 10 µM came out at 99%.

In the case of `O=C1c2ccccc2C(=O)c2c1ccc1nc(-c3ccc([N+](=O)[O-])cc3)[nH]c21`, the residual activity in assay [1] came to 85%; in assay [2], 6%; in assay [3], 62%. For the same compound, in assay [4], the inhibition entry is “inactive”. In addition, in assay [5], the viability at 1 µM is 84%. For the same compound, the viability at 100 µM in assay [6] was 33%. In assay [7], the viability at 10 µM is 52%.

Take `Cc1nc2ccc3c(c2[nH]1)C(=O)c1ccccc1C3=O`: the values for the residual activity in assay [1], in assay [2] and in assay [3] were 101%, 19% and 82%, respectively. The inhibition result in assay [4] is “inactive”. Besides, the viability at 1 µM in assay [5] was 64%. For the same compound, in assay [6], the viability at 100 µM was 33%. For the same compound, the viability at 10 µM in assay [7] turned out to be 44%.

On to `CC(C)c1nc2ccc3c(c2[nH]1)C(=O)c1ccccc1C3=O`, for which the results for the residual activity in assay [1], in assay [2] and in assay [3] were 83%, 13% and 76%, respectively. In addition, the inhibition entry in assay [4] was “inactive”. In addition, in assay [5], the viability at 1 µM was found to be 95%. The viability at 100 µM in assay [6] came to 34%. The viability at 10 µM in assay [7] turned out to be 73%.

`CC/C=C/c1nc2ccc3c(c2[nH]1)C(=O)c1ccccc1C3=O`: the figures for the residual activity in assay [1], in assay [2] and in assay [3] were 63%, 13% and 34%, respectively. Also, the inhibition result in assay [4] was “inactive”. In addition, the viability at 1 µM in assay [5] is 69%. For the same compound, the viability at 100 µM in assay [6] was 14%. The viability at 10 µM in assay [7] came to 48%.

Consider `Cc1nc2ccc3c(c2nc1C)C(=O)c1ccccc1C3=O`, for which the values for the residual activity in assay [1], in assay [2] and in assay [3] were 95%, 26% and 88%, respectively. The inhibition result in assay [4] is “inactive”. In addition, the viability at 1 µM in assay [5] is 78%. The viability at 100 µM in assay [6] amounted to 25%. In addition, the viability at 10 µM in assay [7] was determined as 69%.

On to `CCCCc1nc2ccc3c(c2[nH]1)C(=O)c1ccccc1C3=O`, for which the residual activity in assay [1] was determined as 91%; in assay [2], 36%; in assay [3] it was 84%. The inhibition entry in assay [4] is “inactive”. Further, the viability at 1 µM in assay [5] is 85%. The viability at 100 µM in assay [6] is 20%. Also, in assay [7], the viability at 10 µM came to 70%.

As for `O=C1c2ccccc2C(=O)c2c1ccc1nc(CCl)[nH]c21`, the residual activity in assay [1] was 94%; in assay [2], 5%; in assay [3] it was 81%. For the same compound, in assay [4], the inhibition result was “inactive”. In addition, the viability at 1 µM in assay [5] worked out at 80%. Further, in assay [6], the viability at 100 µM came out at 26%. Moreover, in assay [7], the viability at 10 µM turned out to be 79%.

In the case of `CCC(C)c1nc2ccc3c(c2[nH]1)C(=O)c1ccccc1C3=O` (stereo unspecified), the residual activity turned out to be 67% in assay [1], 11% in assay [2] and 58% in assay [3]. For the same compound, in assay [4], the inhibition entry is “inactive”. The viability at 1 µM in assay [5] turned out to be 77%. In assay [6], the viability at 100 µM was 43%. For the same compound, in assay [7], the viability at 10 µM amounted to 83%.

Consider `CC(C)(C)c1nc2ccc3c(c2[nH]1)C(=O)c1ccccc1C3=O`, for which the residual activity in assay [1] is 88%; in assay [2] it was 29%; in assay [3] it was 87%. Besides, the inhibition entry in assay [4] was “inactive”. Also, in assay [5], the viability at 1 µM is 83%. The viability at 100 µM in assay [6] was 56%. In addition, the viability at 10 µM in assay [7] turned out to be 81%.

In the case of `CCCCCCCc1nc2ccc3c(c2[nH]1)C(=O)c1ccccc1C3=O`, the residual activity was found to be 89% in assay [1], 32% in assay [2] and 88% in assay [3]. For the same compound, the inhibition result in assay [4] is “inactive”. The viability at 1 µM in assay [5] amounted to 85%. In assay [6], the viability at 100 µM was 40%. Further, in assay [7], the viability at 10 µM was 69%.
